Data: ChEMBL document CHEMBL3286101, “Probing of primed and unprimed sites of calpains: Design, synthesis and evaluation of epoxysuccinyl-peptide derivatives as selective inhibitors” (Eur J Med Chem, 2014)
Peptide text beside a SMILES is read from it. * marks the point of attachment. X4 = CC(C)C[C@H](NC(=O)[C@@H]1O[C@H]1C(=O)*)C(=O)N[C@@H](Cc1c[nH]c2ccccc12)C(=O)N[C@H](C(N)=O)[C@@H](C)O; X5 = CC(C)C[C@H](NC(=O)[C@H]1O[C@@H]1C(=O)*)C(=O)N[C@@H](Cc1c[nH]c2ccccc12)C(=O)N[C@H](C(N)=O)[C@@H](C)O; X3 = C[C@@H](O)[C@H](NC(=O)[C@@H]1CCCN1C(=O)[C@@H](NC(=O)[C@H]1O[C@@H]1C(=O)*)[C@@H](C)O)C(N)=O; X9 = C[C@@H](O)[C@H](NC(=O)[C@@H]1CCCN1C(=O)[C@@H](NC(=O)[C@@H]1O[C@H]1C(=O)*)[C@@H](C)O)C(N)=O; X10 = CC(C)C[C@H](NC(=O)[C@@H]1O[C@H]1C(=O)*)C(=O)N[C@@H](CO)C(=O)N[C@H](C(N)=O)[C@@H](C)O; X1 = CC(C)C[C@H](NC(=O)[C@H]1O[C@@H]1C(=O)*)C(=O)N1CCC[C@H]1C(=O)N[C@H](C(N)=O)[C@@H](C)O; X2 = CC(C)C[C@H](NC(=O)[C@@H]1O[C@H]1C(=O)*)C(=O)N1CCC[C@H]1C(=O)N[C@H](C(N)=O)[C@@H](C)O; X6 = CC(C)C[C@H](NC(=O)[C@H]1O[C@@H]1C(=O)*)C(=O)N[C@@H](CO)C(=O)N[C@H](C(N)=O)[C@@H](C)O; X7 = CC(C)[C@H](NC(=O)[C@@H]1O[C@H]1C(=O)*)C(=O)N1CCC[C@H]1C(=O)N[C@H](C(N)=O)[C@@H](C)O; X8 = CC(C)[C@H](NC(=O)[C@H]1O[C@@H]1C(=O)*)C(=O)N1CCC[C@H]1C(=O)N[C@H](C(N)=O)[C@@H](C)O

Assays:
[1] = biological target: T1, Calpain-1 catalytic subunit (Homo sapiens, UniProt P07384); assay: Inhibition of calpain-1 (unknown origin) using Suc-LY-AMC as substrate by fluorescence assay
T1 sequence (P07384 whole entry): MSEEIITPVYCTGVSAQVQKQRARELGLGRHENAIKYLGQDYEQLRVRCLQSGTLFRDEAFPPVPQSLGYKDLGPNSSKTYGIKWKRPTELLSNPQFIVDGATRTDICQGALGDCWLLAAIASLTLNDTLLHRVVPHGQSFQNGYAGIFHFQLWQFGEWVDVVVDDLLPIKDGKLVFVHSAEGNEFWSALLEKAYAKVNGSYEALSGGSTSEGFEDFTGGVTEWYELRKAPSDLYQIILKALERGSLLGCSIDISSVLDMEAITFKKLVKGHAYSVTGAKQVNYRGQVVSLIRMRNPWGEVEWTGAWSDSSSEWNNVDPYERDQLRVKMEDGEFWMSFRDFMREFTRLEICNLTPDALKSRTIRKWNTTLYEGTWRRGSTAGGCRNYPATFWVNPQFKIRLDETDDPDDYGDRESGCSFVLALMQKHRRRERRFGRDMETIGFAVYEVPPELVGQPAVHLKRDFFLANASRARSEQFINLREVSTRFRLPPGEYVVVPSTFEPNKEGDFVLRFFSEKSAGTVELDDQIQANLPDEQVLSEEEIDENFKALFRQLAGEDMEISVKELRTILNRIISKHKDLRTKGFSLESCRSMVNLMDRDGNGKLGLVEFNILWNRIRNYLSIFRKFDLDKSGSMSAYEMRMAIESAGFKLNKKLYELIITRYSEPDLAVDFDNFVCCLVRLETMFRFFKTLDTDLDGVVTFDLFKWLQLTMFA
Outline: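 Human erythrocyte calpain 1 at 0.5 μM starts the reaction, added to 100 µM Suc-LY-AMC, 3 mM Ca2+ and inhibitor at various concentrations in 50 µL calpain buffer (10 mM HEPES, 150 mM NaCl, 1 mM EDTA, pH 7.5). Fluorescence is followed at 380/460 nm. Triplicate experiments; mean ± S.D.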

[2] = Inhibition of rat calpain-2 large subnit/truncated small subunit expressed in Escherichia coli using Suc-LY-AMC as substrate by fluorescence assay
Outline: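 Rat calpain 2 is made from its 80-kDa large subunit and 21-kDa truncated small subunit, expressed in E. coli, purified on HisTrap and dialyzed into calpain buffer (10 mM HEPES, 150 mM NaCl, 1 mM EDTA, pH 7.5). The reaction starts when 0.2 μM enzyme is added to 100 µM Suc-LY-AMC, 3 mM Ca2+ and inhibitor at various concentrations. Fluorescence is read at 380/460 nm. Triplicates; mean ± S.D.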

Cathepsin B = Cathepsin B (Homo sapiens, UniProt P07858); assay: Inhibition of cathepsin B (unknown origin) using substrate-3 as substrate by fluorescence assay
Outline: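 Human liver cathepsin B is activated in 0.25 mM MES containing 10 mM DTE. The reaction starts when it is added at 0.7 nM to 100 μM Z-Arg-AMC with inhibitor at various concentrations in 0.25 mM MES, pH 5.0. Fluorescence is followed at 380/460 nm. Triplicates; mean ± S.D.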

[3] = Retention time of the compound by RP-HPLC analysis; format: physicochemical
Outline: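 Analytical RP-HPLC on a C18 column (150 × 4.6 mm, 5 μm, 100 Å). Eluent A is 0.1% TFA in water and eluent B is 0.1% TFA in acetonitrile–water 80:20. Gradient runs 0% B for 2 min, then to 90% B at 22 min, at 1 mL/min and ambient temperature. Detection at 220 nm.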

[4] = Selectivity ratio of Ki for cathepsin B (unknown origin) to Ki for rat calpain-2

Structure (SMILES) | Ki [1] | Ki [2] | Ki (Cathepsin B) | Retention_time [3] | Ratio Ki [4] | Retention time [3]
CC(C)C[C@H](NC(=O)[C@H]1O[C@@H]1C(=O)N[C@@H](CCCNC(=N)N)C(=O)N1CCC[C@H]1C(=O)N1CCC[C@H]1C(=O)N1CCC[C@H]1C(=O)N[C@@H](CO)C(N)=O)C(=O)N1CCC[C@H]1C(=O)N[C@H](C(N)=O)[C@@H](C)O (X1-RPPPS-NH2) | 23.7 µM | 17.9 µM | > 50 µM | 11.1 min | – | –
CC(C)C[C@H](NC(=O)[C@H]1O[C@@H]1C(=O)N[C@@H](CO)C(=O)N1CCC[C@H]1C(=O)N1CCC[C@H]1C(=O)N1CCC[C@H]1C(=O)N[C@@H](CO)C(N)=O)C(=O)N1CCC[C@H]1C(=O)N[C@H](C(N)=O)[C@@H](C)O (X1-SPPPS-NH2) | 12.5 µM | > 50 µM | > 50 µM | 12.5 min | – | –
CC(C)C[C@H](NC(=O)[C@H]1O[C@@H]1C(=O)N[C@@H](CO)C(=O)N[C@@H](CCC(N)=O)C(=O)N1CCC[C@H]1C(=O)N1CCC[C@H]1C(=O)N[C@@H](CO)C(N)=O)C(=O)N1CCC[C@H]1C(=O)N[C@H](C(N)=O)[C@@H](C)O (X1-SQPPS-NH2) | > 100 µM | > 100 µM | > 100 µM | 10.8 min | – | –
CC(C)C[C@H](NC(=O)[C@H]1O[C@@H]1C(=O)N[C@@H](CO)C(=O)N[C@@H](CO)C(=O)N1CCC[C@H]1C(=O)N1CCC[C@H]1C(=O)N[C@@H](CO)C(N)=O)C(=O)N1CCC[C@H]1C(=O)N[C@H](C(N)=O)[C@@H](C)O (X1-SSPPS-NH2) | > 100 µM | > 100 µM | > 100 µM | 12 min | – | –
CC(C)C[C@H](NC(=O)[C@H]1O[C@@H]1C(=O)N[C@H](C(=O)N1CCC[C@H]1C(=O)N1CCC[C@H]1C(=O)N1CCC[C@H]1C(=O)N[C@@H](CO)C(N)=O)[C@@H](C)O)C(=O)N1CCC[C@H]1C(=O)N[C@H](C(N)=O)[C@@H](C)O (X1-TPPPS-NH2) | 8.38 µM | > 50 µM | 12.1 µM | 11 min | – | –
CC(C)C[C@H](NC(=O)[C@@H]1O[C@H]1C(=O)N[C@@H](CCCNC(=N)N)C(=O)N1CCC[C@H]1C(=O)N1CCC[C@H]1C(=O)N1CCC[C@H]1C(=O)N[C@@H](CO)C(N)=O)C(=O)N1CCC[C@H]1C(=O)N[C@H](C(N)=O)[C@@H](C)O (X2-RPPPS-NH2) | 26.3 µM | > 50 µM | > 100 µM | 11.1 min | – | –
CC(C)C[C@H](NC(=O)[C@@H]1O[C@H]1C(=O)N[C@@H](CO)C(=O)N1CCC[C@H]1C(=O)N1CCC[C@H]1C(=O)N1CCC[C@H]1C(=O)N[C@@H](CO)C(N)=O)C(=O)N1CCC[C@H]1C(=O)N[C@H](C(N)=O)[C@@H](C)O (X2-SPPPS-NH2) | > 100 µM | > 50 µM | > 50 µM | 10.9 min | – | –
CC(C)C[C@H](NC(=O)[C@@H]1O[C@H]1C(=O)N[C@@H](CO)C(=O)N[C@@H](CCC(N)=O)C(=O)N1CCC[C@H]1C(=O)N1CCC[C@H]1C(=O)N[C@@H](CO)C(N)=O)C(=O)N1CCC[C@H]1C(=O)N[C@H](C(N)=O)[C@@H](C)O (X2-SQPPS-NH2) | > 100 µM | > 100 µM | > 100 µM | 10.7 min | – | –
CC(C)C[C@H](NC(=O)[C@@H]1O[C@H]1C(=O)N[C@@H](CO)C(=O)N[C@@H](CO)C(=O)N1CCC[C@H]1C(=O)N1CCC[C@H]1C(=O)N[C@@H](CO)C(N)=O)C(=O)N1CCC[C@H]1C(=O)N[C@H](C(N)=O)[C@@H](C)O (X2-SSPPS-NH2) | > 100 µM | > 100 µM | > 100 µM | 11.9 min | – | –
CC(C)C[C@H](NC(=O)[C@@H]1O[C@H]1C(=O)N[C@H](C(=O)N1CCC[C@H]1C(=O)N1CCC[C@H]1C(=O)N1CCC[C@H]1C(=O)N[C@@H](CO)C(N)=O)[C@@H](C)O)C(=O)N1CCC[C@H]1C(=O)N[C@H](C(N)=O)[C@@H](C)O (X2-TPPPS-NH2) | > 50 µM | 4.24 µM | > 50 µM | 12.3 min | 11.8 | –
C[C@@H](O)[C@H](NC(=O)[C@@H]1CCCN1C(=O)[C@@H](NC(=O)[C@H]1O[C@@H]1C(=O)N[C@@H](CO)C(=O)N1CCC[C@H]1C(=O)N1CCC[C@H]1C(=O)N1CCC[C@H]1C(=O)N[C@@H](CO)C(N)=O)[C@@H](C)O)C(N)=O (X3-SPPPS-NH2) | > 100 µM | > 100 µM | > 100 µM | 9.7 min | – | –
CC(C)C[C@H](NC(=O)[C@@H]1O[C@H]1C(=O)N[C@@H](CO)C(=O)N1CCC[C@H]1C(=O)N1CCC[C@H]1C(=O)N1CCC[C@H]1C(=O)N[C@@H](CO)C(N)=O)C(=O)N[C@@H](Cc1c[nH]c2ccccc12)C(=O)N[C@H](C(N)=O)[C@@H](C)O (X4-SPPPS-NH2) | 3.7 µM | 21.4 µM | 4.45 µM | 13.2 min | – | –
CC(C)C[C@H](NC(=O)[C@H]1O[C@@H]1C(=O)N[C@@H](CO)C(=O)N1CCC[C@H]1C(=O)N1CCC[C@H]1C(=O)N1CCC[C@H]1C(=O)N[C@@H](CO)C(N)=O)C(=O)N[C@@H](Cc1c[nH]c2ccccc12)C(=O)N[C@H](C(N)=O)[C@@H](C)O (X5-SPPPS-NH2) | 17.1 µM | 4.05 µM | 5 µM | – | – | 12.5 min
CC(C)C[C@H](NC(=O)[C@H]1O[C@@H]1C(=O)N[C@@H](CO)C(=O)N1CCC[C@H]1C(=O)N1CCC[C@H]1C(=O)N1CCC[C@H]1C(=O)N[C@@H](CO)C(N)=O)C(=O)N[C@@H](CO)C(=O)N[C@H](C(N)=O)[C@@H](C)O (X6-SPPPS-NH2) | 21.9 µM | 14.3 µM | > 50 µM | 10.3 min | – | –
CC(C)[C@H](NC(=O)[C@@H]1O[C@H]1C(=O)N[C@@H](CO)C(=O)N1CCC[C@H]1C(=O)N1CCC[C@H]1C(=O)N1CCC[C@H]1C(=O)N[C@@H](CO)C(N)=O)C(=O)N1CCC[C@H]1C(=O)N[C@H](C(N)=O)[C@@H](C)O (X7-SPPPS-NH2) | > 50 µM | > 100 µM | > 100 µM | 10.2 min | – | –
CC(C)[C@H](NC(=O)[C@H]1O[C@@H]1C(=O)N[C@@H](CO)C(=O)N1CCC[C@H]1C(=O)N1CCC[C@H]1C(=O)N1CCC[C@H]1C(=O)N[C@@H](CO)C(N)=O)C(=O)N1CCC[C@H]1C(=O)N[C@H](C(N)=O)[C@@H](C)O (X8-SPPPS-NH2) | > 50 µM | 29.2 µM | > 100 µM | 10.7 min | – | –
C[C@@H](O)[C@H](NC(=O)[C@@H]1CCCN1C(=O)[C@@H](NC(=O)[C@@H]1O[C@H]1C(=O)N[C@@H](CO)C(=O)N1CCC[C@H]1C(=O)N1CCC[C@H]1C(=O)N1CCC[C@H]1C(=O)N[C@@H](CO)C(N)=O)[C@@H](C)O)C(N)=O (X9-SPPPS-NH2) | > 100 µM | – | – | 9.1 min | – | –
CC(C)C[C@H](NC(=O)[C@@H]1O[C@H]1C(=O)N[C@@H](CO)C(=O)N1CCC[C@H]1C(=O)N1CCC[C@H]1C(=O)N1CCC[C@H]1C(=O)N[C@@H](CO)C(N)=O)C(=O)N[C@@H](CO)C(=O)N[C@H](C(N)=O)[C@@H](C)O (X10-SPPPS-NH2) | 30.8 µM | – | – | 10.2 min | – | –
